ChEMBL document CHEMBL4184287, “Investigating PKA-RII specificity using analogs of the PKA:AKAP peptide inhibitor STAD-2” (Bioorg Med Chem, 2018)
Active and inactive are the calls of the source. No cut-off for these calls is given here.

What was measured:
[1] = target: cAMP-dependent protein kinase type I-alpha regulatory subunit (Homo sapiens) (UniProt P10644); assay: Binding affinity to recombinant human full length PKA-R1alpha expressed in Escherichia coli BL21 DE3-RIL cells assessed as reduction in interaction with AKAP at 20 nM by fluorescence polarization analysis
Summary of the method: (§1)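 Single-concentration direct FP screen: 5 μM full-length recombinant human RIα or RIβ mixed with 20 nM 5(6)-FAM-labelled peptide in 20 mM MOPS pH 7, 150 mM NaCl, 0.005% (v/v) CHAPS. Read at room temperature, Ex 482 nm/Em 520 nm, in duplicate.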

[2] = target: cAMP-dependent protein kinase type I-beta regulatory subunit (Homo sapiens) (UniProt P31321); assay: Binding affinity to recombinant human full length PKA-R1beta expressed in Escherichia coli BL21 DE3-RIL cells assessed as reduction in interaction with AKAP at 20 nM by fluorescence polarization analysis; summary of the method: as §1
Sequence of cAMP-dependent protein kinase type I-beta regulatory subunit (Homo sapiens) (P31321 whole entry): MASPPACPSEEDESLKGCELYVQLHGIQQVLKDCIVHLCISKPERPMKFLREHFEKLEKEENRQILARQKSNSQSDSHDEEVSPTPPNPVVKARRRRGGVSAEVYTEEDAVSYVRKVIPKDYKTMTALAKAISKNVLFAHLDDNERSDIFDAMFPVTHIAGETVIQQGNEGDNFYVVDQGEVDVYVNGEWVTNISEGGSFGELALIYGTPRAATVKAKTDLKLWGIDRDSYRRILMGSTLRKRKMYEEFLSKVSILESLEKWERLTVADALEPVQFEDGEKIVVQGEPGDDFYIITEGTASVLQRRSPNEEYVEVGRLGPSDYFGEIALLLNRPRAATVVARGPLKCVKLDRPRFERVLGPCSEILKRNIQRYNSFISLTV

Sequence of cAMP-dependent protein kinase type I-alpha regulatory subunit (Homo sapiens) (P10644 whole entry): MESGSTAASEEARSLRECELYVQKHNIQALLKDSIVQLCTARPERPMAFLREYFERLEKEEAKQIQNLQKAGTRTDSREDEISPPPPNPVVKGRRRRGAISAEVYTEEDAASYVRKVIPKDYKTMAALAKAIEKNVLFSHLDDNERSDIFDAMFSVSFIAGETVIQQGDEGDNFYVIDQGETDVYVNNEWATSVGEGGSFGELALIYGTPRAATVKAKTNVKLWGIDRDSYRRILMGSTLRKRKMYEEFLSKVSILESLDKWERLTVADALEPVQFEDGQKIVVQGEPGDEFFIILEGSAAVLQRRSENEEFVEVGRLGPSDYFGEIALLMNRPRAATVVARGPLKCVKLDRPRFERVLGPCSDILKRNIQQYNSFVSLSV

## CC(C)C[C@H](NC(=O)[C@H](C)NC(=O)[C@]1(C)CCC/C=C/CCC[C@](C)(NC(=O)[C@H](CO)NC(=O)[C@@H](NC(=O)[C@H](CC(C)C)NC(=O)[C@H](Cc2ccccc2)NC(=O)[C@H](C)NC(=O)[C@H](C)NC(=O)[C@H](CC(C)C)NC(=O)[C@H](CCCCN)NC(=O)[C@H](CCCCN)NC(=O)COCCOCCOCCN)C(C)C)C(=O)N[C@@H](C)C(=O)N[C@@H](CC(C)C)C(=O)N[C@@H](CCCCN)C(=O)N1)C(=O)N[C@@H](CCCCN)C(=O)O
[1]
  Activity: inactive
[2]
  Activity: inactive

## CC(C)C[C@@H]1NC(=O)[C@H](C)NC(=O)[C@@](C)(NC(=O)[C@H](CO)NC(=O)[C@@H](NC(=O)[C@H](CC(C)C)NC(=O)[C@H](Cc2ccccc2)NC(=O)[C@H](CCCCN)NC(=O)[C@H](C)NC(=O)[C@H](CC(C)C)NC(=O)[C@H](CCCCN)NC(=O)[C@H](CCCCN)NC(=O)COCCOCCOCCN)C(C)C)CCC/C=C/CCC[C@@](C)(C(=O)N[C@@H](C)C(=O)N[C@@H](CC(C)C)C(=O)N[C@@H](CCCCN)C(=O)O)NC(=O)[C@H](C)NC1=O
[1]
  Activity: inactive
[2]
  Activity: inactive

## CC(C)C[C@H](NC(=O)[C@H](C)NC(=O)[C@]1(C)CCC/C=C/CCC[C@](C)(NC(=O)[C@H](CO)NC(=O)[C@@H](NC(=O)[C@H](CC(C)C)NC(=O)[C@H](Cc2ccccc2)NC(=O)[C@H](CCCCN)NC(=O)[C@H](C)NC(=O)[C@H](C)NC(=O)[C@H](CCCCN)NC(=O)[C@H](CCCCN)NC(=O)COCCOCCOCCN)C(C)C)C(=O)N[C@@H](C)C(=O)N[C@@H](CC(C)C)C(=O)N[C@@H](CCCCN)C(=O)N1)C(=O)N[C@@H](CCCCN)C(=O)O
[1]
  Activity: inactive
[2]
  Activity: inactive

## CC(C)C[C@@H]1NC(=O)[C@H](C)NC(=O)[C@@](C)(NC(=O)[C@H](CO)NC(=O)[C@@H](NC(=O)[C@H](CC(C)C)NC(=O)[C@H](Cc2ccccc2)NC(=O)[C@H](CCCCN)NC(=O)[C@H](C)NC(=O)[C@H](CC(C)C)NC(=O)[C@H](CCCCN)NC(=O)[C@H](CCCCN)NC(=O)COCCOCCOCCN)C(C)C)CCC/C=C/CCC[C@@](C)(C(=O)N[C@@H](C)C(=O)N[C@@H](C)C(=O)N[C@@H](CCCCN)C(=O)O)NC(=O)[C@H](CCCCN)NC1=O
[1]
  Activity: inactive
[2]
  Activity: inactive

## CC(C)C[C@H](NC(=O)[C@H](C)NC(=O)[C@]1(C)CCC/C=C/CCC[C@](C)(NC(=O)[C@H](CO)NC(=O)[C@H](C)NC(=O)[C@H](CC(C)C)NC(=O)[C@H](Cc2ccccc2)NC(=O)[C@H](CCCCN)NC(=O)[C@H](C)NC(=O)[C@H](CC(C)C)NC(=O)[C@H](CCCCN)NC(=O)[C@H](CCCCN)NC(=O)COCCOCCOCCN)C(=O)N[C@@H](C)C(=O)N[C@@H](CC(C)C)C(=O)N[C@@H](CCCCN)C(=O)N1)C(=O)N[C@@H](CCCCN)C(=O)O
[1]
  Activity: inactive
[2]
  Activity: inactive

## CC(C)C[C@H](NC(=O)[C@H](C)NC(=O)[C@]1(C)CCC/C=C/CCC[C@](C)(NC(=O)[C@H](CO)NC(=O)[C@@H](NC(=O)[C@H](CC(C)C)NC(=O)[C@H](Cc2ccccc2)NC(=O)[C@H](CCCCN)NC(=O)[C@H](C)NC(=O)[C@H](CC(C)C)NC(=O)[C@H](CCCCN)NC(=O)[C@H](CCCCN)NC(=O)COCCOCCOCCN)C(C)C)C(=O)N[C@@H](C)C(=O)N[C@@H](CC(C)C)C(=O)N[C@@H](CCCCN)C(=O)N1)C(=O)N[C@@H](C)C(=O)O
[1]
  Activity: inactive
[2]
  Activity: inactive

## CC(C)C[C@H](NC(=O)[C@H](C)NC(=O)[C@H](CCCCN)NC(=O)COCCOCCOCCN)C(=O)N[C@@H](C)C(=O)N[C@@H](CCCCN)C(=O)N[C@@H](Cc1ccccc1)C(=O)N[C@@H](CC(C)C)C(=O)N[C@H](C(=O)N[C@@H](CO)C(=O)N[C@@]1(C)CCC/C=C/CCC[C@@](C)(C(=O)N[C@@H](C)C(=O)N[C@@H](CC(C)C)C(=O)N[C@@H](CCCCN)C(=O)O)NC(=O)[C@H](CCCCN)NC(=O)[C@H](CC(C)C)NC(=O)[C@H](C)NC1=O)C(C)C
[1]
  Activity: inactive
[2]
  Activity: inactive

## CC(C)C[C@H](NC(=O)[C@H](C)NC(=O)[C@]1(C)CCC/C=C/CCC[C@](C)(NC(=O)[C@H](CO)NC(=O)[C@@H](NC(=O)[C@H](CC(C)C)NC(=O)[C@H](C)NC(=O)[C@H](CCCCN)NC(=O)[C@H](C)NC(=O)[C@H](CC(C)C)NC(=O)[C@H](CCCCN)NC(=O)[C@H](CCCCN)NC(=O)COCCOCCOCCN)C(C)C)C(=O)N[C@@H](C)C(=O)N[C@@H](CC(C)C)C(=O)N[C@@H](CCCCN)C(=O)N1)C(=O)N[C@@H](CCCCN)C(=O)O
[1]
  Activity: inactive
[2]
  Activity: inactive

## CC(C)C[C@H](NC(=O)[C@H](C)NC(=O)[C@]1(C)CCC/C=C/CCC[C@](C)(NC(=O)[C@H](CO)NC(=O)[C@@H](NC(=O)[C@H](CC(C)C)NC(=O)[C@H](Cc2ccccc2)NC(=O)[C@H](CCCCN)NC(=O)[C@H](C)NC(=O)[C@H](CC(C)C)NC(=O)[C@H](CCCCN)NC(=O)[C@H](C)NC(=O)COCCOCCOCCN)C(C)C)C(=O)N[C@@H](C)C(=O)N[C@@H](CC(C)C)C(=O)N[C@@H](CCCCN)C(=O)N1)C(=O)N[C@@H](CCCCN)C(=O)O
[1]
  Activity: inactive
[2]
  Activity: inactive

## CC(C)C[C@H](NC(=O)[C@H](C)NC(=O)[C@]1(C)CCC/C=C/CCC[C@](C)(NC(=O)[C@H](CO)NC(=O)[C@@H](NC(=O)[C@H](CC(C)C)NC(=O)[C@H](Cc2ccccc2)NC(=O)[C@H](CCCCN)NC(=O)[C@H](C)NC(=O)[C@H](CC(C)C)NC(=O)[C@H](CCCCN)NC(=O)[C@H](CCCCN)NC(=O)COCCOCCOCCN)C(C)C)C(=O)N[C@@H](C)C(=O)N[C@@H](C)C(=O)N[C@@H](CCCCN)C(=O)N1)C(=O)N[C@@H](CCCCN)C(=O)O
[1]
  Activity: inactive
[2]
  Activity: inactive

## CC(C)C[C@H](NC(=O)[C@H](C)NC(=O)[C@]1(C)CCC/C=C/CCC[C@](C)(NC(=O)[C@H](C)NC(=O)[C@@H](NC(=O)[C@H](CC(C)C)NC(=O)[C@H](Cc2ccccc2)NC(=O)[C@H](CCCCN)NC(=O)[C@H](C)NC(=O)[C@H](CC(C)C)NC(=O)[C@H](CCCCN)NC(=O)[C@H](CCCCN)NC(=O)COCCOCCOCCN)C(C)C)C(=O)N[C@@H](C)C(=O)N[C@@H](CC(C)C)C(=O)N[C@@H](CCCCN)C(=O)N1)C(=O)N[C@@H](CCCCN)C(=O)O
[1]
  Activity: inactive
[2]
  Activity: inactive

## CC(C)C[C@H](NC(=O)[C@H](C)NC(=O)[C@]1(C)CCC/C=C/CCC[C@](C)(NC(=O)[C@H](CO)NC(=O)[C@@H](NC(=O)[C@H](CC(C)C)NC(=O)[C@H](Cc2ccccc2)NC(=O)[C@H](CCCCN)NC(=O)[C@H](C)NC(=O)[C@H](CC(C)C)NC(=O)[C@H](CCCCN)NC(=O)[C@H](CCCCN)NC(=O)COCCOCCOCCN)C(C)C)C(=O)N[C@@H](C)C(=O)N[C@@H](CC(C)C)C(=O)N[C@@H](CCCCN)C(=O)N1)C(=O)N[C@@H](CCCCN)C(=O)O
[1]
  Activity: inactive
[2]
  Activity: inactive

## CC(C)C[C@H](NC(=O)[C@H](C)NC(=O)[C@]1(C)CCC/C=C/CCC[C@](C)(NC(=O)[C@H](CO)NC(=O)[C@@H](NC(=O)[C@H](C)NC(=O)[C@H](Cc2ccccc2)NC(=O)[C@H](CCCCN)NC(=O)[C@H](C)NC(=O)[C@H](CC(C)C)NC(=O)[C@H](CCCCN)NC(=O)[C@H](CCCCN)NC(=O)COCCOCCOCCN)C(C)C)C(=O)N[C@@H](C)C(=O)N[C@@H](CC(C)C)C(=O)N[C@@H](CCCCN)C(=O)N1)C(=O)N[C@@H](CCCCN)C(=O)O
[1]
  Activity: inactive
[2]
  Activity: inactive
